According to ChEMBL document CHEMBL1151692, “Substituted hippurates and hippurate analogs as substrates and inhibitors of peptidylglycine alpha-hydroxylating monooxygenase (PHM)” (Bioorg Med Chem, 2008):
Where a SMILES comes first, the peptide text is derived from it. [ ]: non-standard residue; d: D form. The star is where a group is joined. Dansyl = CN(C)c1cccc2c(S(=O)(=O)*)cccc12; pGlu = O=C1CC[C@@H](C(=O)O)N1; Boc = CC(C)(C)OC(=O)*; Bz = O=C(c1ccccc1)*; ClAc = O=C(CCl)*; NHOH = ON*

Tests used:
[1] = target: peptidylglycine alpha-amidating monooxygenase (Rattus norvegicus) (UniProt P14925); test: Inhibition of rat peptidylamidoglycolate lyase assessed as ascorbate-independent dealkylation of alpha-hydroxy-hipurate; parameters: concentration or dose not given beside the values; conditions: for inhibition: concentration not given here
[2] = target: T1, Peptidylglycine alpha-amidating monooxygenase (Rattus norvegicus) (UniProt P14925); test: Ratio of Vm(app) to Km(app) for rat recombinant peptidylglycine alpha-amidating monooxygenase
T1 sequence (whole entry): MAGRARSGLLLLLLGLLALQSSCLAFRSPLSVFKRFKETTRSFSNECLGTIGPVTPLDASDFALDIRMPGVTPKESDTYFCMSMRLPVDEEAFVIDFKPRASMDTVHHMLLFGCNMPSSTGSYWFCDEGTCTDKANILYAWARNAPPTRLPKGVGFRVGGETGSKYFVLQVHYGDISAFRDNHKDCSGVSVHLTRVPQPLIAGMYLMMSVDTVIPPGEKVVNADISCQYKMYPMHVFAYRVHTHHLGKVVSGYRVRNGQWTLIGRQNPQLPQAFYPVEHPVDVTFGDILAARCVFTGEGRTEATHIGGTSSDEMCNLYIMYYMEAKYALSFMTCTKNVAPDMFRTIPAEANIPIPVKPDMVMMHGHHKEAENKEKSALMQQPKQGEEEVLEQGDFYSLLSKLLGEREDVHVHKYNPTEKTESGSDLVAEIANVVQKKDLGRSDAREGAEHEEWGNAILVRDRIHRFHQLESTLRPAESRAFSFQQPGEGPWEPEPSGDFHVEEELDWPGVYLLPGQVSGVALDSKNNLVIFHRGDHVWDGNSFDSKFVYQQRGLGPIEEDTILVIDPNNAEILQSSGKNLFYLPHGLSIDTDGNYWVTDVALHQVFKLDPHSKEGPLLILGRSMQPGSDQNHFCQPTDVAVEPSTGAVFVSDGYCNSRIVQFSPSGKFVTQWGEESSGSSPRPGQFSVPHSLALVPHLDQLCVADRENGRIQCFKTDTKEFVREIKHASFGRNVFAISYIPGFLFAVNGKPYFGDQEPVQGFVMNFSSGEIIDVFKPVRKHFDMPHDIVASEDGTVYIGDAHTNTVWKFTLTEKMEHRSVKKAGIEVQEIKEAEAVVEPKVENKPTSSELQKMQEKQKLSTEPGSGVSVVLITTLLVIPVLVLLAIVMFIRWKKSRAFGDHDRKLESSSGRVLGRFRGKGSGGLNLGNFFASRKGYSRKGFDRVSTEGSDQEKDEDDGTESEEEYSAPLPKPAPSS
In short: (§1)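 Recombinant rat type A medullary thyroid carcinoma PAM (bifunctional), 15–50 μg, in 100 mM MES/NaOH pH 6.0, 30 mM NaCl, 1% ethanol, 0.001% Triton X-100, 10 μg/mL catalase, 1.0 μM Cu(NO3)2, 5.0 mM ascorbate, ~200 μM O2, 37 °C. Substrate generally 0.3–5.0 KM,app. Initial O2 consumption rates read by oxygen monitor and fit to Michaelis–Menten.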

[3] = target: T1, Peptidylglycine alpha-amidating monooxygenase (Rattus norvegicus); test: Ratio of Vm(app) to Km(app) for rat recombinant peptidylglycine alpha-amidating monooxygenase relative to hippuric acid
In short: as §1

[4] = target: T1, Peptidylglycine alpha-amidating monooxygenase (Rattus norvegicus); test: Activity of rat recombinant peptidylglycine alpha-amidating monooxygenase assessed as stimulation of oxygen consumption
[5] = target: T1, Peptidylglycine alpha-amidating monooxygenase (Rattus norvegicus); test: Inhibition of rat recombinant peptidylglycine alpha-amidating monooxygenase assessed as inhibition of N-dansyl-Tyr-Val-Gly amidation
[6] = target: T1, Peptidylglycine alpha-amidating monooxygenase (Rattus norvegicus); test: Inhibition of rat recombinant peptidylglycine alpha-amidating monooxygenase in presence of DMSO

Row | Compound | Ratio [2] | Activity [3] | Vmax(app) [4] [s⁻¹] | further results
1 | CCCCCCCCCCCC(=S)SCC(=O)O | – | – | – | inhibition [1]: < 5%
2 | O=C(O)CNC(=O)CCCc1ccccc1 | 7 ×10⁴ /M/s | 11 | 11 | –
3 | CC(=O)NCC(=O)NCC(=O)O | 5.9 ×10³ /M/s | 1 | 8.9 | –
4 | Cc1cccc(C(=O)NCC(=O)O)c1 | 4.7 ×10³ /M/s | 0.8 | 6.4 | –
5 | O=C(O)CNC(=O)c1c(F)cccc1F | 2.3 ×10² /M/s | 0.04 | 4.3 | –
6 | CC(=O)NCC(=O)O | – | 0.1 | – | –
7 | O=C(O)CNCc1ccccc1 | – | – | – | inhibition [1]: < 5%
8 | O=C(O)CNC(=O)CNC(=O)CCl (ClAc-Gly-Gly-OH) | 2.1 ×10⁴ /M/s | 3.3 | 8.9 | –
9 | O=C(O)CNC(=O)c1ccccc1I | 9.1 ×10² /M/s | 0.1 | 3.1 | –
10 | O=C(NC(CSC(=O)c1ccccc1)C(=O)O)c1ccccc1 (single isomer, unassigned) | – | – | – | inhibition [1]: < 5%
11 | CC(C)(C)OC(=O)NCC(=O)O | 1.7 ×10³ /M/s | 0.3 | 6.3 | –
12 | O=C(O)CNC(=O)CNC(=O)c1ccccc1 (Bz-Gly-Gly-OH) | 1.6 ×10⁵ /M/s | 26 | 12 | –
13 | O=C(NCC[C@H](O)C(=O)O)OCc1ccccc1 | – | – | – | inhibition [1]: < 5%
14 | O=C(NO)c1ccccc1O | – | – | – | inhibition [1]: < 5%
15 | O=C(O)CNC(=O)CCCCCc1ccccc1 | 2 ×10⁵ /M/s | 32 | 11 | –
16 | CC(C)C[C@H](NC(=O)[C@@H]1CCCN1)C(=O)NCC(=O)NO (H-Pro-Leu-Gly-{NHOH}) | – | – | – | inhibition [1]: < 5%
17 | O=C(O)COC(=O)Nc1ccccc1 | – | – | – | inhibition [1]: < 5%
18 | O=C(N[C@H](CO)C(=O)O)c1ccccc1 | – | – | – | inhibition [1]: < 5%
19 | O=C(O)CNC(=O)c1cccc(Cl)c1 | 3.6 ×10³ /M/s | 0.6 | 7.8 | –
20 | COC(=O)CNC(=O)[C@@H](NC(=O)[C@H](Cc1ccc(O)cc1)NS(=O)(=O)c1cccc2c(N(C)C)cccc12)C(C)C (Dansyl-Tyr-Val-Gly-OMe) | – | – | – | Kis [5]: 54 µM
21 | O=C(O)CONC(=O)c1ccccc1 | – | – | – | inhibition [1]: < 5%
22 | O=C(O)CNC(=O)CCCCCCCc1ccccc1 | 7.6 ×10⁴ /M/s | 12 | 8 | –
23 | Cc1ccc(C(=S)SCC(=O)O)cc1 | – | – | – | inhibition [1]: < 5%
24 | O=C(O)CNC(=O)CCc1ccccc1 | 1.1 ×10⁴ /M/s | 1.8 | 9.9 | –

Row | Compound | Ratio [2] | Activity [3] | Vmax(app) [4] [s⁻¹] | further results
25 | CC(=O)N[C@H](C)C(=O)O | 0.95 M⁻¹ s⁻¹ | – | 1.3 | –
26 | O=C(O)CNC(=O)CCCCc1ccccc1 | 7.6 ×10⁴ /M/s | 12 | 12 | –
27 | O=C(O)CNC(=O)Nc1ccccc1 | 2.7 ×10⁴ /M/s | 4.4 | 9.7 | –
28 | Cc1ccc(C(=O)NCC(=O)O)cc1 | 3.2 ×10³ /M/s | 0.5 | 5.7 | –
29 | O=C(O)CNC(=S)CCc1ccccc1 | 4.2 ×10⁴ /M/s | 6.8 | 1.6 | –
30 | O=C(O)CNC(=O)C1CC1c1ccccc1 (stereo not given) | 1.1 ×10⁴ /M/s | 1.8 | 10 | –
31 | O=C(O)CNC(=O)SCc1ccccc1 | 1.2 ×10⁴ /M/s | 1.9 | 0.69 | –
32 | O=C(O)CNC(=O)c1ccco1 | 2.8 ×10³ /M/s | 0.5 | 7.5 | –
33 | O=C(O)CNC(=O)/C=C/c1ccccc1 | 3.6 ×10⁴ /M/s | 5.8 | 8.4 | –
34 | CCc1ccc(C(=O)NCC(=O)O)cc1 | 3.1 ×10³ /M/s | 0.5 | 3.6 | –
35 | CC(SC(=S)c1ccccc1)C(=O)O (racemic) | – | – | – | inhibition [1]: < 5%
36 | O=C(O)CNC(=O)c1ccc(Cl)cc1 | 6.6 ×10³ /M/s | 1.1 | 4.1 | –
37 | O=C(O)CNC(=O)c1ccc(O)cc1 | 3.5 ×10³ /M/s | 0.6 | 5.8 | –
38 | CC(C)[C@H](NC(=O)[C@H](Cc1ccc(O)cc1)NS(=O)(=O)c1cccc2c(N(C)C)cccc12)C(=O)N[C@H](C)C(=O)O (Dansyl-Tyr-Val-[dA]-OH) | 3 ×10⁴ /M/s | – | 0.91 | –
39 | CC(C)CCC(=O)NCC(=O)O | 2.3 ×10⁴ /M/s | 3.7 | 6.6 | –
40 | O=C(O)CNC(=O)CNC(=O)c1ccc([N+](=O)[O-])cc1 | 7.6 ×10⁴ /M/s | 12 | 8.7 | –
41 | O=C(O)CSc1ccccc1 | – | – | – | inhibition [1]: < 5%
42 | CC(NC(=S)c1ccccc1)C(=O)O (stereo not given) | – | – | – | inhibition [1]: < 5%
43 | CC(C#N)(CCC(=O)O)SC(=S)c1ccccc1 (stereo not given) | – | – | – | inhibition [1]: < 5%
44 | Cc1ccccc1C(=O)NCC(=O)O | 1.8 ×10³ /M/s | 0.3 | 7.9 | –
45 | O=C(O)CNC(=O)c1ccc([N+](=O)[O-])cc1 | 8.9 ×10³ /M/s | 1.4 | 4.2 | –
46 | O=C(O)CNC(=O)[C@@H]1CCC(=O)N1 ([pGlu]-Gly-OH) | 3 ×10⁴ /M/s | 4.8 | 9.3 | –
47 | O=C(O)CNC(=O)CSc1ccccc1 | 2.5 ×10⁴ /M/s | 4 | 4.6 | –
48 | O=C(O)CNC(=S)Cc1ccccc1 | 1 ×10⁵ /M/s | 16 | 2.4 | –

Row | Compound | Ratio [2] | Activity [3] | Vmax(app) [4] [s⁻¹] | further results
49 | O=C(O)CNC(=O)c1ccc(Br)cc1 | 4.9 ×10³ /M/s | 0.8 | 2.5 | –
50 | NCC(=O)NNC(=O)OCc1ccccc1 | – | – | – | inhibition [1]: < 5%
51 | O=C(O)CNC(=O)OCc1ccccc1 | 1.5 ×10⁴ /M/s | 2.4 | 8.6 | –
52 | O=C(O)CSC(=S)CCc1ccccc1 | – | – | – | Kis [5]: 9.4 µM; inhibition [1]: < 5%; Kis [6]: 30 µM
53 | O=C(O)CSC(=S)Nc1ccccc1 | – | – | – | IC50 [1]: 3.5 mM
54 | C[C@@H](NC(=O)c1ccccc1)C(=O)O | 3.2 M⁻¹ s⁻¹ | – | 0.27 | –
55 | Nc1ccc(C(=O)NCC(=O)O)cc1 | 2.2 ×10³ /M/s | 0.4 | 5.6 | –
56 | O=C(O)CNC(=O)c1cccnc1 | – | 0.7 | – | –
57 | O=C(O)CNC(=O)CNC(=O)CNC(=O)c1ccccc1 (Bz-Gly-Gly-Gly-OH) | 2.9 ×10⁴ /M/s | 4.7 | 8.8 | –
58 | O=C(O)CNC(=O)c1ccc(C(F)(F)F)cc1 | 3.6 ×10³ /M/s | 0.6 | 2.8 | –
59 | COc1ccc(C(=O)NCC(=O)O)cc1 | 6.4 ×10³ /M/s | 1 | 5.3 | –
60 | O=C(O)CSC(=S)c1ccccc1 | – | – | – | Kis [5]: 39 µM; inhibition [1]: < 5%; Kis [6]: 49 µM
61 | CC(Cc1ccccc1)C(=O)NCC(=O)O (stereo not given) | 4.3 ×10³ /M/s | 0.69 | 18 | –
62 | O=C(O)CCSC(=S)Nc1ccccc1 | – | – | – | inhibition [1]: < 5%
63 | O=C(O)CNC(=S)Nc1ccccc1 | – | – | – | inhibition [1]: < 5%
64 | O=C(O)CNC(=O)c1ccccc1O | 7.1 ×10³ /M/s | 1.1 | 4.9 | –
65 | CC(C)SCC(=O)NCC(=O)O | 8.2 ×10³ /M/s | 1.3 | 1.8 | –
66 | CC(C)(C)OC(=O)NCC(=O)NCC(=O)O (Boc-Gly-Gly-OH) | 2.5 ×10⁴ /M/s | 4 | 7.5 | –
67 | O=C(O)CNC(=O)c1cccs1 | 6 ×10³ /M/s | 1 | 9.3 | –
68 | CCCc1ccc(C(=O)NCC(=O)O)cc1 | 4.2 ×10³ /M/s | 0.7 | 5.1 | –
69 | Nc1ccccc1C(=O)NCC(=O)O | 2.9 ×10³ /M/s | 0.5 | 4.2 | –
70 | O=C(O)CNC(=O)/C=C/c1ccco1 | 2.8 ×10³ /M/s | 0.45 | 3.4 | –
